# Where “and” joins values, the source holds several entries; their conditions need not be identical. Equal values may be shown once.
# Key:
# [1] = Effect of compound (10e-6 mol/L) on secretion of Interleukin-2 treated with bone marrow-derived dendritic cells in absence of lipopolysaccharide; type: functional, Mus musculus
# Summary of the method: (§1)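 BMDCs came from BALB/c bone marrow adherent cells grown with IL-4 and GM-CSF (10 ng/mL each); half the medium was renewed every other day. On day 5 cells were preincubated with compound for 30 min, then held ±LPS (1.0 μg/mL) for 48 h. Supernatant IL-2 and IL-12 (pg/mL) were measured by sandwich ELISA. Detection limits were 15.0 and 7.8 pg/mL.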
# Mus musculus [2] = species: Mus musculus; experiment: Effect of compound (10e-6 mol/L) on rate of proliferation of murine splenocytes in presence of concanavalin A compared to control; type: functional
# Summary of the method: (§2)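 Normal murine splenocytes were exposed to compound with or without concanavalin A (2 μg/mL) for 72 h. Proliferation was read by MTT as OD570. Increased rate (%) was taken versus the matching control without or with ConA. Mean ± SD.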
# P388 = experiment: Increased inhibitory ratio against P388 mice tumor cells compared to control; type: functional, Mus musculus
# Summary of the method: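 Thioglycollate-elicited peritoneal macrophages from C57BL/6J mice (harvested 3 days after ip TG) were coincubated with P388 leukemia cells and compound for 72 h. P388 with compound alone served as the toxicity control. Surviving tumor cells were read by MTT at 570 nm, reference 630 nm. The inhibitory ratio was taken versus control.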
# Mus musculus [3] = species: Mus musculus; experiment: Effect of compound (10e-6 mol/L) on rate of proliferation of murine splenocytes in absence of concanavalin A compared to control; type: functional; summary of the method: as §2
# Mus musculus [4] = experiment: Effect (10 mg/kg/day*7 days, i.v.) on cyclophosphamide (CY, i.p.) treated mice (immunosuppressed animal model) assessed by CD4+/CD8+ ratio in peripheral blood mononuclear cells; type: functional
# Summary of the method: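 Male C57BL/6J mice given cyclophosphamide 30 (mg/kg)/day ip for 5 consecutive days, then randomized and dosed iv for 7 consecutive days. PBMCs collected on day 8; ratio of CD3+CD4+ to CD3+CD8+ T cells measured by flow cytometry (CD4-FITC, PE anti-CD8 staining). n = 3.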
# P815 [5] = experiment: In vitro stimulatory effect on increased rate of allogenic CTL cytotoxicity on P815 cells mediated by BMDC in presence of LPS; type: functional, Mus musculus
# Summary of the method: (§3)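 BALB/c (H-2d) BMDCs were pretreated with compound ±LPS for 24 h, then cocultured in quadruplicate with C57BL/6J (H-2b) splenocytes. Effectors harvested on day 6 were set to 5 × 10^5 cells and incubated with 1 × 10^4 P815 (H-2d) targets for 5 h. LDH release was read at OD450. Specific release = (E−S)/(M−S)×100; maximum release used 1% Triton X-100.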
# [6] = In vivo toxicity (500 mg/kg) is assessed as mass index in mice spleen cells; type: organism-based; details: mouse
# [7] = In vivo toxicity (100 mg/kg) is assessed as increase in mass index of mice spleen cells relative to control (56.4+/-11.5); type: organism-based; details: mouse
# [8] = Effect of compound (10e-7 mol/L) on secretion of Interleukin-12 treated with bone marrow-derived dendritic cells in presence of lipopolysaccharide; type: functional, Mus musculus; summary of the method: as §1
# Mus musculus [9] = experiment: Effect (2.0 mg/kg/day*7 days, i.v.) on cyclophosphamide (CY, i.p.) treated mice (immunosuppressed animal model) assessed by CD4+/CD8+ ratio in peripheral blood mononuclear cells; type: functional
# Mus musculus [10] = experiment: Effect (0.5 mg/kg/day*7 days, i.v.) on cyclophosphamide (CY, i.p.) treated mice (immunosuppressed animal model) assessed by CD4+/CD8+ ratio in peripheral blood mononuclear cells; type: functional
# [11] = Effect of compound (10e-9 mol/L) on secretion of Interleukin-2 treated with bone marrow-derived dendritic cells in presence of lipopolysaccharide; type: functional, Mus musculus; summary of the method: as §1
# [12] = Effect of compound (10e-7 mol/L) on secretion of Interleukin-2 treated with bone marrow-derived dendritic cells in absence of lipopolysaccharide; type: functional, Mus musculus; summary of the method: as §1
# [13] = In vivo toxicity (100 mg/kg) is assessed as mass index in mice spleen cells; type: organism-based; details: mouse
# [14] = In vivo toxicity (100 mg/kg) is assessed as mass index in mice thymus cells; type: organism-based; details: mouse
# Mus musculus [15] = species: Mus musculus; experiment: Effect of compound (10e-7 mol/L) on rate of proliferation of murine splenocytes in absence of concanavalin A compared to control; type: functional; summary of the method: as §2
# [16] = Effect of compound (10e-6 mol/L) on secretion of Interleukin-12 treated with bone marrow-derived dendritic cells in absence of lipopolysaccharide; type: functional, Mus musculus; summary of the method: as §1
# Mus musculus [17] = species: Mus musculus; experiment: Effect of compound (10e-8 mol/L) on rate of proliferation of murine splenocytes in presence of concanavalin A compared to control; type: functional; summary of the method: as §2
# P815 [18] = experiment: In vitro stimulatory effect on specific release of allogenic CTL cytotoxicity on P815 cells mediated by BMDC in presence of LPS; type: functional, Mus musculus; summary of the method: as §3
# [19] = In vivo toxicity (100 mg/kg) is assessed as increase in mass index of mice thymus cells relative to control (44.1+/-5.13); type: organism-based; details: mouse
# [20] = Effect of compound (10e-8 mol/L) on secretion of Interleukin-12 treated with bone marrow-derived dendritic cells in presence of lipopolysaccharide; type: functional, Mus musculus; summary of the method: as §1
# [21] = Effect of compound (10e-8 mol/L) on secretion of Interleukin-12 treated with bone marrow-derived dendritic cells in absence of lipopolysaccharide; type: functional, Mus musculus; summary of the method: as §1
# [22] = Effect of compound (10e-8 mol/L) on secretion of Interleukin-2 treated with bone marrow-derived dendritic cells in presence of lipopolysaccharide; type: functional, Mus musculus; summary of the method: as §1
# [23] = Effect of compound (10e-8 mol/L) on secretion of Interleukin-2 treated with bone marrow-derived dendritic cells in absence of lipopolysaccharide; type: functional, Mus musculus; summary of the method: as §1
# [24] = In vivo toxicity (500 mg/kg) is assessed as increase in mass index of mice spleen cells relative to control (56.4+/-11.5); type: organism-based; details: mouse
# [25] = Effect of compound (10e-6 mol/L) on secretion of Interleukin-12 treated with bone marrow-derived dendritic cells in presence of lipopolysaccharide; type: functional, Mus musculus; summary of the method: as §1
# [26] = Effect of compound (10e-6 mol/L) on secretion of Interleukin-2 treated with bone marrow-derived dendritic cells in presence of lipopolysaccharide; type: functional, Mus musculus; summary of the method: as §1
# [27] = Effect of compound (10e-9 mol/L) on secretion of Interleukin-12 treated with bone marrow-derived dendritic cells in presence of lipopolysaccharide; type: functional, Mus musculus; summary of the method: as §1
# [28] = Effect of compound (10e-7 mol/L) on secretion of Interleukin-12 treated with bone marrow-derived dendritic cells in absence of lipopolysaccharide; type: functional, Mus musculus; summary of the method: as §1
# Mus musculus [29] = species: Mus musculus; experiment: Effect of compound (10e-9 mol/L) on rate of proliferation of murine splenocytes in presence of concanavalin A compared to control; type: functional; summary of the method: as §2
# [30] = Effect of compound (10e-7 mol/L) on secretion of Interleukin-2 treated with bone marrow-derived dendritic cells in presence of lipopolysaccharide; type: functional, Mus musculus; summary of the method: as §1
# Mus musculus [31] = species: Mus musculus; experiment: Effect of compound (10e-8 mol/L) on rate of proliferation of murine splenocytes in absence of concanavalin A compared to control; type: functional; summary of the method: as §2
# [32] = In vivo toxicity (500 mg/kg) is assessed as mass index in mice thymus cells; type: organism-based; details: mouse
# Mus musculus [33] = species: Mus musculus; experiment: Effect of compound (10e-9 mol/L) on rate of proliferation of murine splenocytes in absence of concanavalin A compared to control; type: functional; summary of the method: as §2
# Mus musculus [34] = species: Mus musculus; experiment: Effect of compound (10e-7 mol/L) on rate of proliferation of murine splenocytes in presence of concanavalin A compared to control; type: functional; summary of the method: as §2
# P815 [35] = experiment: In vitro stimulatory effect on specific release of allogenic CTL cytotoxicity on P815 cells mediated by BMDC in absence of LPS; type: functional, Mus musculus; summary of the method: as §3
# P815 [36] = experiment: In vitro stimulatory effect on increased rate of allogenic CTL cytotoxicity on P815 cells mediated by BMDC in absence of LPS; type: functional, Mus musculus; summary of the method: as §3
smiles,measurement,setting,value
CC(=O)N[C@H]1[C@@H](OCc2ccccc2)O[C@H](CO)[C@@H](O)[C@@H]1O[C@H](C)C(=O)N[C@@H](C)C(=O)N[C@H](CCC(=O)N[C@@H](CCCCNC(=O)/C=C/c1cccc([N+](=O)[O-])c1)C(N)=O)C(N)=O,Activity,[1],103 pg/mL
same,Increase,Mus musculus [2],82%
same,IR,P388,71%
same,Increase,Mus musculus [3],191%
same,Ratio,Mus musculus [4],4.47
same,Increase,P815 [5],82% and 49% and 28%
same,Mass index,[6],86.1 mg/10g body weight
same,Mass index,[7],6%
same,Activity,[8],838 pg/mL
same,Ratio,Mus musculus [9],4.14
same,Ratio,Mus musculus [10],3.18
same,Activity,[11],94.8 pg/mL
same,Activity,[12],76 pg/mL
same,Mass index,[13],59.9 mg/10g body weight
same,Mass index,[14],42.8 mg/10g body weight
same,Increase,Mus musculus [15],75%
same,Activity,[16],918 pg/mL
same,Increase,Mus musculus [17],15%
same,Release,P815 [18],35.7% and 31.3% and 28.5% and 23.8%
same,Mass index,[19],-1.4% and -2.8%
same,Activity,[20],819 pg/mL
same,Activity,[21],725 pg/mL
same,Activity,[22],107 pg/mL
same,Activity,[23],60 pg/mL
same,Mass index,[24],53%
same,Activity,[25],988 pg/mL
same,Activity,[26],132 pg/mL
same,Activity,[27],800 pg/mL
same,Activity,[28],786 pg/mL
same,Increase,Mus musculus [29],7.8%
same,Activity,[30],117 pg/mL
same,Increase,Mus musculus [31],27.3%
same,Mass index,[32],43.5 mg/10g body weight
same,Increase,Mus musculus [33],5.41%
same,Increase,Mus musculus [34],38%
O=P1(N(CCCl)CCCl)NCCCO1 (stereo not drawn) [CYCLOPHOSPHAMIDE ANHYDROUS],Ratio,Mus musculus [4],2.4
CCCCCCCCCCCCCCCCCC(=O)NCCCC[C@H](NC(=O)CC[C@@H](NC(=O)[C@H](C)NC(=O)[C@@H](C)O[C@H]1[C@H](O)[C@@H](CO)OC(O)[C@@H]1NC(C)=O)C(N)=O)C(=O)O (stereo partly drawn) [ROMURTIDE],Increase,Mus musculus [2],67%
same,IR,P388,45%
same,Increase,Mus musculus [3],122%
same,Increase,P815 [5],45%
same,Release,P815 [35],31.7%
same,Increase,P815 [36],187%
same,Release,P815 [18],30.7%
